Measurements reported in ChEMBL document CHEMBL3046444, “Antiproliferative activity and synthesis of 8-prenylnaringenin derivatives by demethylation of 7-O- and 4'-O-substituted isoxanthohumols” (2012).
≈ marks a conversion by molar mass, not a printed value. Calls of active or inactive are those of the source. The calls are words filed in the database; no cut-off is given here.

Assays:
Assay type in all cases: functional
HT-29 = assay: Antiproliferative activity against Homo sapiens (human) HT-29 cells after 72 hr by SRB assay; details: for IC50: HT-29, 72 h, read-out: ID50 (the source's name)
Method in brief: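 HT-29 colon adenocarcinoma cells were plated at 10^5/ml in RPMI 1640/Opti-MEM (1:1) with 5% FBS, antibiotics, 1 mM pyruvate and 2 mM glutamine. Test agents (0.1–100 μg/ml, solvent-matched controls) were added after 24 h and left for 72 h. Cells were TCA-fixed and stained 30 min with 0.4% SRB in 1% acetic acid, dye extracted with 10 mM Tris, OD 540 nm. Triplicates, 3–5 experiments; ID50 (μg/ml).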

CCRF-CEM = assay: Antiproliferative activity against Homo sapiens (human) CCRF-CEM cells after 72 hr by MTT assay; details: for IC50: read-out: ID50 (the source's name)
Method in brief: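 Human leukemia CCRF/CEM cells seeded at 10^5/ml in RPMI 1640 with 10% FBS, penicillin/streptomycin and 2 mM L-glutamine at 37°C, 5% CO2. Compounds were added after 24 h at 0.1–100 μg/ml, with acetone or ethanol vehicle controls, and exposure ran 72 h. MTT was given for 4 h, formazan solubilized in SDS/DMF for 24 h, and read at 570 nm. Triplicates, 3–5 repeats; ID50 in μg/ml vs untreated.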

MCF7 = assay: Antiproliferative activity against Homo sapiens (human) MCF7 cells after 72 hr by SRB assay; details: for IC50: MCF7, 72 h, read-out: ID50 (the source's name)
Method in brief: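 MCF-7 breast cancer cells at 10^5/ml in Eagle's medium with 10% FBS, antibiotics, 2 mM glutamine, 1.0 mM pyruvate, 1% amino acids and 0.8 mg/l insulin, 37°C, 5% CO2. After 24 h, compounds at 0.1–100 μg/ml (acetone/ethanol controls) were added for 72 h. SRB read-out: cold 50% TCA fixation, 0.4% SRB stain, Tris extraction, 540 nm. Triplicates, repeated 3–5 times; 50% proliferation inhibition dose (ID50, μg/ml).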

Compound	IC50 (HT-29) [µg/mL]	IC50 (CCRF-CEM) [µg/mL]	IC50 (MCF7) [µg/mL]	ID50 (HT-29)	ID50 (CCRF-CEM)	ID50 (MCF7)
C=CCOc1ccc(C2CC(=O)c3c(O)cc(OCC=C)c(CC=C(C)C)c3O2)cc1 (configuration not stated)				inactive	inactive	inactive
CCCCCCCCCCCCCCCC(=O)Oc1ccc(C2CC(=O)c3c(O)cc(OC(=O)CCCCCCCCCCCCCCC)c(CC=C(C)C)c3O2)cc1 (configuration not stated)				inactive	inactive	inactive
CCCCCCCCCCCCCCCC(=O)Oc1ccc([C@@H]2CC(=O)c3c(OC)cc(OC(=O)CCCCCCCCCCCCCCC)c(CC=C(C)C)c3O2)cc1				inactive	inactive	inactive
CC(=O)Oc1ccc(C2CC(=O)c3c(O)cc(OC(C)=O)c(CC=C(C)C)c3O2)cc1 (configuration not stated) [7,4'-DI-O-ACETYL-8-PRENYLNARINGENIN]	36.1 (≈ 85.1 µM)	37 (≈ 87.2 µM)	28 (≈ 66 µM)			
COc1cc(OC(C)=O)c(CC=C(C)C)c2c1C(=O)C[C@@H](c1ccc(OC(C)=O)cc1)O2 [7,4'-DI-O-ACETYLISOXANTHOHUMOL]	32.1 (≈ 73.2 µM)	23.3 (≈ 53.1 µM)	16.9 (≈ 38.5 µM)			
C=CCOc1ccc([C@@H]2CC(=O)c3c(OC)cc(OCC=C)c(CC=C(C)C)c3O2)cc1 [7,4'-DI-O-ALLYLISOXANTHOHUMOL]	6.2 (≈ 14.3 µM)	2.7 (≈ 6.21 µM)	5.2 (≈ 12 µM)			
COc1ccc(C2CC(=O)c3c(O)cc(OC)c(CC=C(C)C)c3O2)cc1 (configuration not stated) [7,4'-DI-O-METHYL-8-PRENYLNARINGENIN]			36.9 (≈ 100 µM)	inactive	inactive	
COc1ccc([C@@H]2CC(=O)c3c(OC)cc(OC)c(CC=C(C)C)c3O2)cc1 [7,4'-DI-O-METHYLISOXANTHOHUMOL]	6 (≈ 15.7 µM)	5 (≈ 13.1 µM)	6.6 (≈ 17.3 µM)			

More lines, main results first:

IC50 (HT-29) [µg/mL]	IC50 (CCRF-CEM) [µg/mL]	IC50 (MCF7) [µg/mL]	Compound	ID50 (HT-29)	ID50 (CCRF-CEM)	ID50 (MCF7)
8.2 (≈ 16.6 µM)	4.3 (≈ 8.69 µM)	7.1 (≈ 14.4 µM)	CCCCCOc1ccc([C@@H]2CC(=O)c3c(OC)cc(OCCCCC)c(CC=C(C)C)c3O2)cc1 [7,4'-DI-O-N-PENTYL-8-ISOXANTHOHUMOL]			
6.9 (≈ 16.3 µM)	5.4 (≈ 12.7 µM)	8.3 (≈ 19.6 µM)	CCCCCOc1cc(OC)c2c(c1CC=C(C)C)O[C@H](c1ccc(O)cc1)CC2=O [7-O-N-PENTYLISOXANTHOHUMOL]			
10 (≈ 24.4 µM)	4.8 (≈ 11.7 µM)	3.9 (≈ 9.5 µM)	CCCCCOc1cc(O)c2c(c1CC=C(C)C)OC(c1ccc(O)cc1)CC2=O (configuration not stated) [7-O-PENTYL-8-PRENYLNARINGENIN]			
32.6 (≈ 92 µM)	18.2 (≈ 51.4 µM)	9.4 (≈ 26.5 µM)	COc1cc(O)c(CC=C(C)C)c2c1C(=O)CC(c1ccc(O)cc1)O2 (configuration not stated) [ISOXANTHOHUMOL]			
33.2 (≈ 97.5 µM)	24.2 (≈ 71.1 µM)	19.4 (≈ 57 µM)	CC(C)=CCc1c(O)cc(O)c2c1OC(c1ccc(O)cc1)CC2=O (configuration not stated) [SOPHORAFLAVANONE B]			
3.8 (≈ 10.7 µM)	4.1 (≈ 11.6 µM)	4.7 (≈ 13.3 µM)	COc1cc(O)c(CC=C(C)C)c(O)c1C(=O)/C=C/c1ccc(O)cc1 [XANTHOHUMOL]			
